ChEMBL document CHEMBL4190252, “Synthesis, antitumor activity and CDK1 inhibiton of new thiazole nortopsentin analogues” (Eur J Med Chem, 2017)
The source made the active and inactive calls. The rule behind the calls is not given here.

Columns and labels:
[1] = system: RXF 393; experiment: Growth inhibition of human RXF393 cells incubated for 48 hrs by sulforhodamine B assay; format: functional; conditions: RXF 393, 48 h
Summary of the method: (§1)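 NCI full panel screen: five 10-fold dilutions (10^-4–10^-8 M). GI50 is the molar concentration giving 50% inhibition of net cell growth.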

[2] = system: MOLT-4; experiment: Growth inhibition of human MOLT4 cells incubated for 48 hrs by sulforhodamine B assay; format: functional; conditions: MOLT-4, 48 h; summary of the method: as §1
[3] = system: OVCAR-5; experiment: Growth inhibition of human OVCAR5 cells incubated for 48 hrs by sulforhodamine B assay; format: functional; conditions: OVCAR-5, 48 h; summary of the method: as §1
[4] = system: 786-0; experiment: Growth inhibition of human 786-0 cells incubated for 48 hrs by sulforhodamine B assay; format: functional; conditions: 786-0, 48 h; summary of the method: as §1
[5] = system: SK-OV-3; experiment: Growth inhibition of human SKOV3 cells incubated for 48 hrs by sulforhodamine B assay; format: functional; conditions: SK-OV-3, 48 h
Summary of the method: (§2)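 NCI full-panel human tumour cell screen. Cells were exposed to five 10-fold dilutions from 10^-4 to 10^-8 M. GI50 is the molar concentration giving 50% inhibition of net cell growth, and a mean graph midpoint was calculated across the panel.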

[6] = system: COLO 205; experiment: Growth inhibition of human COLO205 cells incubated for 48 hrs by sulforhodamine B assay; format: functional; conditions: COLO 205, 48 h; summary of the method: as §1
[7] = system: MCF7; experiment: Cell cycle arrest in human MCF7 cells assessed as reduction in accumulation at S phase at GI50 concentration after 48 hrs by propidium iodide-staining based flow cytometry; format: functional
Summary of the method: (§3)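 Cells were trypsinized, washed in cold PBS, and 1 x 10^6 cells stained with 20 µg/ml PI plus 200 µg/ml RNase for 30 min at room temperature in the dark. At least 1x 10^4 cells were analysed by flow cytometry. Mean±SD of three experiments in triplicate.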

[8] = system: SF-268; experiment: Growth inhibition of human SF268 cells incubated for 48 hrs by sulforhodamine B assay; format: functional; conditions: SF-268, 48 h; summary of the method: as §1
[9] = system: A549; experiment: Growth inhibition of human A549/ATCC cells incubated for 48 hrs by sulforhodamine B assay; format: functional; conditions: A549, 48 h; summary of the method: as §1
[10] = system: T47D; experiment: Growth inhibition of human T47D cells incubated for 48 hrs by sulforhodamine B assay; format: functional; summary of the method: as §2
[11] = system: Panel NCI-60 (60 carcinoma cell lines); experiment: Growth inhibition of human NCI60 cells at 10^-5 M incubated for 48 hrs by sulforhodamine B assay; format: functional, cell-based
[12] = system: MCF7; experiment: Cell cycle arrest in human MCF7 cells assessed as reduction in accumulation at G0/G1 phase at GI50 concentration after 48 hrs by propidium iodide-staining based flow cytometry; format: functional; summary of the method: as §3
[13] = system: KM12; experiment: Growth inhibition of human KM12 cells incubated for 48 hrs by sulforhodamine B assay; format: functional; conditions: KM12, 48 h; summary of the method: as §1
[14] = system: SN12C; experiment: Growth inhibition of human SN12C cells incubated for 48 hrs by sulforhodamine B assay; format: functional; summary of the method: as §2
[15] = system: SK-MEL-2; experiment: Growth inhibition of human SK-MEL-2 cells incubated for 48 hrs by sulforhodamine B assay; format: functional; conditions: SK-MEL-2, 48 h; summary of the method: as §2
[16] = system: SW-620; experiment: Growth inhibition of human SW620 cells incubated for 48 hrs by sulforhodamine B assay; format: functional; conditions: SW-620, 48 h; summary of the method: as §2
[17] = system: SR; experiment: Growth inhibition of human SR cells incubated for 48 hrs by sulforhodamine B assay; format: functional; summary of the method: as §2
[18] = system: HOP-62; experiment: Growth inhibition of human HOP62 cells incubated for 48 hrs by sulforhodamine B assay; format: functional; conditions: HOP-62, 48 h; summary of the method: as §1
[19] = system: NCI/ADR-RES; experiment: Growth inhibition of human NCI/ADR-RES cells incubated for 48 hrs by sulforhodamine B assay; format: functional; summary of the method: as §1
[20] = system: OVCAR-8; experiment: Growth inhibition of human OVCAR8 cells incubated for 48 hrs by sulforhodamine B assay; format: functional; conditions: OVCAR-8, 48 h; summary of the method: as §1
[21] = system: HCT-15; experiment: Growth inhibition of human HCT15 cells incubated for 48 hrs by sulforhodamine B assay; format: functional; conditions: HCT-15, 48 h; summary of the method: as §1
[22] = system: Malme-3M; experiment: Growth inhibition of human MALME-3M cells incubated for 48 hrs by sulforhodamine B assay; format: functional; summary of the method: as §1
[23] = system: SNB-75; experiment: Growth inhibition of human SNB75 cells incubated for 48 hrs by sulforhodamine B assay; format: functional; conditions: SNB-75, 48 h; summary of the method: as §2
[24] = system: A498; experiment: Growth inhibition of human A498 cells incubated for 48 hrs by sulforhodamine B assay; format: functional; conditions: A498, 48 h; summary of the method: as §1
[25] = system: UO-31; experiment: Growth inhibition of human UO31 cells incubated for 48 hrs by sulforhodamine B assay; format: functional; conditions: UO-31, 48 h; summary of the method: as §2
[26] = system: SNB-19; experiment: Growth inhibition of human SNB19 cells incubated for 48 hrs by sulforhodamine B assay; format: functional; conditions: SNB-19, 48 h; summary of the method: as §2
[27] = system: OVCAR-3; experiment: Growth inhibition of human OVCAR3 cells incubated for 48 hrs by sulforhodamine B assay; format: functional; conditions: OVCAR-3, 48 h; summary of the method: as §1
[28] = system: HCC 2998; experiment: Growth inhibition of human HCC2998 cells incubated for 48 hrs by sulforhodamine B assay; format: functional; conditions: HCC 2998, 48 h; summary of the method: as §1
[29] = system: Hs-578T; experiment: Growth inhibition of human Hs 578T cells incubated for 48 hrs by sulforhodamine B assay; format: functional; summary of the method: as §1
[30] = system: UACC-257; experiment: Growth inhibition of human UACC257 cells incubated for 48 hrs by sulforhodamine B assay; format: functional; conditions: UACC-257, 48 h; summary of the method: as §2
[31] = system: ACHN; experiment: Growth inhibition of human ACHN cells incubated for 48 hrs by sulforhodamine B assay; format: functional; summary of the method: as §1
[32] = system: SF-295; experiment: Growth inhibition of human SF295 cells incubated for 48 hrs by sulforhodamine B assay; format: functional; conditions: SF-295, 48 h; summary of the method: as §1
[33] = system: IGROV-1; experiment: Growth inhibition of human IGROV1 cells incubated for 48 hrs by sulforhodamine B assay; format: functional; conditions: IGROV-1, 48 h; summary of the method: as §1
[34] = system: MCF7; experiment: Induction of apoptosis in human MCF7 cells assessed as viable cells at 2 x 10^-6 M after 72 hrs by Annexin V/propidium iodide double staining-based flow cytometry (reference value: 98.9%); format: functional; conditions: MCF7, 72 h, read-out: Activity
Summary of the method: (§4)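 MCF-7 cells were grown in RPMI with 10% FBS, 2 mM L-glutamine and antibiotics at 37 °C in 5% CO2. They were seeded at 2.0 x 10^5 cells/cm2 in triplicate, left to adhere overnight, then treated for 72 h; DMSO 0.1% served as vehicle. Trypsinised cells at 2.0 x 10^5/mL were stained with annexin V-FITC and PI for 15 min at room temperature in the dark. At least 1.0 x 10^4 cells were gated into viable, early apoptotic, late apoptotic and necrotic quadrants.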

[35] = Selectivity index, ratio of LC50 for human Caco2 cells to GI50 for human MCF7 cells; format: toxicity; conditions: Caco2 cells (LC50) and MCF7 cells (GI50), read-out: Selectivity Index
Summary of the method: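 Caco-2 cells were differentiated to a normal intestinal-like state for 15 days after confluence, seeded at 2 x 10^4 cells/well in RPMI, and treated with 5–100 µM for 72 h. MTT was added for 2 h at 37 °C, formazan was dissolved in DMSO and read at 570 nm. LC50 came from viability-versus-concentration plots, with at least three experiments in triplicate. SI is the Caco-2 LC50 divided by the MCF-7 GI50.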

[36] = system: MCF7; experiment: Induction of apoptosis in human MCF7 cells assessed as necrotic cells at 2 x 10^-6 M after 72 hrs by Annexin V/propidium iodide double staining-based flow cytometry (reference value: 0.1%); format: functional; summary of the method: as §4

SMILES | GI50 [1] [µM] | GI50 [3] [µM] | GI50 [4] [µM] | GI50 [6] [µM] | GI50 [9] [µM] | GI50 [10] [µM] | growth inhibition (GI) [11] | GI50 [13] [µM] | GI50 [14] [µM] | GI50 [15] [µM] | GI50 [16] [µM] | GI50 [17] [µM] | GI50 [18] [µM] | GI50 [19] [µM] | GI50 [20] [µM] | GI50 [21] [µM] | GI50 [22] [µM] | GI50 [23] [µM] | GI50 [24] [µM] | GI50 [25] [µM] | further results
COCCn1cc(-c2nc(-c3c[nH]c4ncccc34)cs2)c2cc(OC)ccc21 | 1.18 | 0.61 | 3.44 | 5.03 | 4.41 | 0.04 | Active | 0.16 | 5.51 | 3.56 | 4.5 | 1.28 | 2.12 | 3.07 | 4.11 | 2.15 | 12.6 | 1.1 | 1.87 | 2.31 | GI50 [2]: 6.02 µM; GI50 [5]: 3.49 µM; Activity [7]: Active; GI50 [8]: 4.42 µM; Activity [12]: Active; GI50 [26]: 9.71 µM; GI50 [27]: 4.66 µM; GI50 [28]: 4.81 µM; GI50 [29]: 2.07 µM; GI50 [30]: 4.26 µM; GI50 [31]: 3.08 µM; GI50 [32]: 2.7 µM; GI50 [33]: 0.55 µM
COCCn1cc(-c2csc(-c3c[nH]c4ccc(F)cc34)n2)c2cccnc21 | 5.91 | 10.1 | 5.12 | 2.69 | 4.51 | 0.65 | Active | 1.77 | > 100 | 3.89 | 3.63 | 3.24 | 2.02 | 2.17 | 4.1 | 2.35 | 4.54 | 2.97 | 3.26 | 4.41 | GI50 [2]: 5.56 µM; viability at 2 µM [34]: 70.7%; Activity [7]: Active; GI50 [8]: 7.67 µM; Activity [12]: Active; selectivity ratio [35]: 46; GI50 [26]: 98 µM; GI50 [27]: 3.34 µM; GI50 [28]: 4.54 µM; GI50 [29]: 8.82 µM; GI50 [31]: 5.27 µM; Activity [36]: 0.1%; GI50 [32]: 3.2 µM; GI50 [33]: 3.49 µM
COCCn1cc(-c2csc(-c3c[nH]c4ccccc34)n2)c2cccnc21 | 5.76 | 28.2 | 6.25 | 2.66 | 7.1 | 0.42 | Active | 0.76 | > 100 | 7.38 | 3.52 | 3.02 | 2.82 | 1.76 | 8 | 2.34 | 3.58 | 1.43 | 3.03 | 4.15 | GI50 [5]: 14.8 µM; viability at 2 µM [34]: 53.4%; Activity [7]: Active; GI50 [8]: 6.98 µM; Activity [12]: Active; selectivity ratio [35]: 41; GI50 [26]: 16.2 µM; GI50 [27]: 2.94 µM; GI50 [28]: 4.08 µM; GI50 [29]: 9.14 µM; GI50 [30]: > 100 µM; GI50 [31]: 5.6 µM; Activity [36]: 0.1%; GI50 [32]: 3.35 µM; GI50 [33]: 2.53 µM
COCCn1cc(-c2csc(-c3c[nH]c4ccc(Br)cc34)n2)c2cccnc21 | 3.3 | 4.83 | 4.03 | 3.22 | 6.89 | 1.97 | Active | 2.74 | 7.72 | 6.82 | 3.3 | 3.25 | 7.98 | 2.86 | 5.35 | 3.14 | 3.66 | 4.72 | 3.02 | 3.1 | GI50 [2]: 3.87 µM; GI50 [5]: 13.9 µM; viability at 2 µM [34]: 63.6%; selectivity ratio [35]: 46; GI50 [26]: 12.2 µM; GI50 [27]: 3.9 µM; GI50 [28]: 3.8 µM; GI50 [29]: 4.44 µM; GI50 [30]: 8.69 µM; GI50 [31]: 3.04 µM; Activity [36]: 0.1%; GI50 [32]: 2.83 µM; GI50 [33]: 4.06 µM
